Activity calls are given as the source filed them.
Assays:
Type in all cases: functional, organism-based
[1] = test system: Rattus norvegicus; assay: Antiarthritic activity in Wistar rat type-2 collagen-induced arthritis model assessed as reduction in bone degradation at 1 mg/kg, ig via gavage administered 10 consecutive days starting from day 20 post type-2 collagen injection by X-ray method
[2] = test system: Rattus norvegicus; assay: Antiarthritic activity in Wistar rat type-2 collagen-induced arthritis model assessed as reduction in bone erosion at 1 mg/kg, ig via gavage administered 10 consecutive days starting from day 20 post type-2 collagen injection by X-ray method
[3] = test system: Rattus norvegicus; assay: Antiarthritic activity in Wistar rat type-2 collagen-induced arthritis model assessed as reduction in cartilage space narrowing at 1 mg/kg, ig via gavage administered 10 consecutive days starting from day 20 post type-2 collagen injection by X-ray method
[4] = test system: Rattus norvegicus; assay: Antiarthritic activity in Wistar rat type-2 collagen-induced arthritis model assessed as reduction in mechanical allodynia at 1 mg/kg, ig via gavage administered 10 consecutive days starting from day 20 post type-2 collagen injection
Outline: (§1)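 CIA in male 7-week-old Wistar rats: chicken CII (2 mg/mL in 0.1 M acetic acid) emulsified 1:1 in BCG-containing adjuvant, two intradermal 0.3 mL injections 7 d apart; controls received 0.05 M acetic acid. Gavage from day 20 for 10 d. Scoring, plethysmometry (mean of both hind paws) and von Frey threshold at baseline, pre-dosing and alternate days; n = 10.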

[5] = test system: Rattus norvegicus; assay: Antiarthritic activity in Wistar rat type-2 collagen-induced arthritis model assessed as reduction in hind paw volume at 1 mg/kg, ig via gavage administered 10 consecutive days starting from day 20 post type-2 collagen injection by plethysmometer; outline: as §1
[6] = test system: Rattus norvegicus; assay: Antiarthritic activity in Wistar rat type-2 collagen-induced arthritis model assessed as reduction in arthritis index score at 1 mg/kg, ig via gavage administered 10 consecutive days starting from day 20 post type-2 collagen injection; outline: as §1
[7] = test system: Rattus norvegicus; assay: Antiarthritic activity in Wistar rat type-2 collagen-induced arthritis model assessed as reduction in serum anti-type-2 collagen IgG level at 1 mg/kg, ig via gavage administered 10 consecutive days starting from day 20 post type-2 collagen injection by ELISA method
Outline: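 Serum from Wistar CIA rats collected after completing 10 d gavage dosing (from day 20 post first CII injection) and assayed for anti-CII IgG using a rat anti-CII antibody ELISA kit. One-way ANOVA with Student–Newman–Keuls test; n = 10/group.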

[8] = test system: Rattus norvegicus; assay: Antiarthritic activity in Wistar rat type-2 collagen-induced arthritis model assessed as reduction in serum IL-1beta level at 1 mg/kg, ig via gavage administered 10 consecutive days starting from day 20 post type-2 collagen injection by ELISA method
Outline: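 After 10 d gavage in Wistar CIA rats, trunk blood taken at sacrifice; serum stored at −70 °C. IL-1β and TNF-α measured by commercial ELISA kits per manufacturer. One-way ANOVA with Student–Newman–Keuls test; n = 10/group.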

Measured: Activity

CN(Cc1cnc2nc(N)nc(N)c2n1)c1ccc(C(=O)N[C@@H](CCC(=O)O)C(=O)O)cc1
active: all assays above
